According to ChEMBL document CHEMBL3272314, “Sturcture-activity relationship of daunorubicin and its peptide derivatives” (J Med Chem, 1976):
The source made the active and inactive calls. No cut-off for these calls is given here.

Tests used:
[1] = Retardation factor of the compound in 10% methanol-chloroform by TLC; assay type: physicochemical
[2] = molecular target: Bacterial DNA-directed RNA polymerase (Bacteria) (UniProt P0A8V2+P0A7Z4+P0A8T7+P0A800); test: Inhibition of Escherichia coli DNA-dependent RNA polymerase assessed as [3H]UMP incorporation into RNA using calf thymus DNA at 0.12 mM by liquid scintillation counting; assay type: protein-complex assay
Sequence of Bacterial DNA-directed RNA polymerase (Bacteria) (P0A7Z4 whole entry partner): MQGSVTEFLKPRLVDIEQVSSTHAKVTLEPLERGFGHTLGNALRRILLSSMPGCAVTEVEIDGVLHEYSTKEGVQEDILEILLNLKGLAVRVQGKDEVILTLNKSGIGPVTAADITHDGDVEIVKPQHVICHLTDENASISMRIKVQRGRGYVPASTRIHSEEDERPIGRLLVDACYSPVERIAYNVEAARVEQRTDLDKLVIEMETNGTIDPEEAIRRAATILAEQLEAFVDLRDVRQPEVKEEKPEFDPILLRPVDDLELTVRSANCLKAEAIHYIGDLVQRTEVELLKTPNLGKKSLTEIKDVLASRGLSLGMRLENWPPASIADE
Sequence of Bacterial DNA-directed RNA polymerase (Bacteria) (P0A800 2-91 partner limits assumed): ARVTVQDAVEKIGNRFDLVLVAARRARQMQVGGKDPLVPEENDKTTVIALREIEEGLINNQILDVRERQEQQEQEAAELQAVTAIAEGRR
Sequence of Bacterial DNA-directed RNA polymerase (Bacteria) (P0A8T7 whole entry partner): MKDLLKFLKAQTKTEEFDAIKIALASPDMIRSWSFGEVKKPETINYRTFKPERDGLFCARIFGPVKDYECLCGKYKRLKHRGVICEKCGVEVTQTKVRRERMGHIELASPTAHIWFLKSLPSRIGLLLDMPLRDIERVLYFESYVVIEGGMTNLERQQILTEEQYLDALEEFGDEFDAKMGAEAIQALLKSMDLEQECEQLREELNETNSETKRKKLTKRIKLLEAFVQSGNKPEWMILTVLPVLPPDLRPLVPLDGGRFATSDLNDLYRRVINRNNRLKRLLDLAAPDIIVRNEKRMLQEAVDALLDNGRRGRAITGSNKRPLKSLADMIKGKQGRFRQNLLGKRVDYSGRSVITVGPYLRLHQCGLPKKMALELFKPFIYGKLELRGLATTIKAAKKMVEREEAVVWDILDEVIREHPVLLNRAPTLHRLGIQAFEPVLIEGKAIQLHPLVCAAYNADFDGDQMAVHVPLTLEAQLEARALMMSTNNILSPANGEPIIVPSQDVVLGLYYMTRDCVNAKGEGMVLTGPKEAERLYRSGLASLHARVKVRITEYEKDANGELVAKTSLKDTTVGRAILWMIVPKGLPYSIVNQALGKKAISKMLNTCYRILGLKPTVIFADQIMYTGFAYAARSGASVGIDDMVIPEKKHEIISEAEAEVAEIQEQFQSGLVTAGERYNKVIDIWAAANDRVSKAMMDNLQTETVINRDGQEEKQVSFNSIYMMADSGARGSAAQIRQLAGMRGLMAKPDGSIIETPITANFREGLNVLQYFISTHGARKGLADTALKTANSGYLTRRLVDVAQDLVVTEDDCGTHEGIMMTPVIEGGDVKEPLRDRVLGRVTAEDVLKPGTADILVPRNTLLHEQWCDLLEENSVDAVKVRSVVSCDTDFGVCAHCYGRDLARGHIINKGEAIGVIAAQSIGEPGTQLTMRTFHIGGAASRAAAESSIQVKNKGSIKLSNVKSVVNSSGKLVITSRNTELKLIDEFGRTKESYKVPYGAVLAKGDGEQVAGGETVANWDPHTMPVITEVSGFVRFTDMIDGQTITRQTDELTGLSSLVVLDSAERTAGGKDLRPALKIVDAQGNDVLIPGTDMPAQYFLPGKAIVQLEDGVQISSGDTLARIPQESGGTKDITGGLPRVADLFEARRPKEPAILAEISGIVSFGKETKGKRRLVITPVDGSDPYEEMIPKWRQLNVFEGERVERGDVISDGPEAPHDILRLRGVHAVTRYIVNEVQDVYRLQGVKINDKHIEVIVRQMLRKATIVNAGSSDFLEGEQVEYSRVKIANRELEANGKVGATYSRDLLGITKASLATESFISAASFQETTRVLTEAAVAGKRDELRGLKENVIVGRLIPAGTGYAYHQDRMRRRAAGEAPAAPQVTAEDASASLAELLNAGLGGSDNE
Sequence of Bacterial DNA-directed RNA polymerase (Bacteria) (P0A8V2 whole entry): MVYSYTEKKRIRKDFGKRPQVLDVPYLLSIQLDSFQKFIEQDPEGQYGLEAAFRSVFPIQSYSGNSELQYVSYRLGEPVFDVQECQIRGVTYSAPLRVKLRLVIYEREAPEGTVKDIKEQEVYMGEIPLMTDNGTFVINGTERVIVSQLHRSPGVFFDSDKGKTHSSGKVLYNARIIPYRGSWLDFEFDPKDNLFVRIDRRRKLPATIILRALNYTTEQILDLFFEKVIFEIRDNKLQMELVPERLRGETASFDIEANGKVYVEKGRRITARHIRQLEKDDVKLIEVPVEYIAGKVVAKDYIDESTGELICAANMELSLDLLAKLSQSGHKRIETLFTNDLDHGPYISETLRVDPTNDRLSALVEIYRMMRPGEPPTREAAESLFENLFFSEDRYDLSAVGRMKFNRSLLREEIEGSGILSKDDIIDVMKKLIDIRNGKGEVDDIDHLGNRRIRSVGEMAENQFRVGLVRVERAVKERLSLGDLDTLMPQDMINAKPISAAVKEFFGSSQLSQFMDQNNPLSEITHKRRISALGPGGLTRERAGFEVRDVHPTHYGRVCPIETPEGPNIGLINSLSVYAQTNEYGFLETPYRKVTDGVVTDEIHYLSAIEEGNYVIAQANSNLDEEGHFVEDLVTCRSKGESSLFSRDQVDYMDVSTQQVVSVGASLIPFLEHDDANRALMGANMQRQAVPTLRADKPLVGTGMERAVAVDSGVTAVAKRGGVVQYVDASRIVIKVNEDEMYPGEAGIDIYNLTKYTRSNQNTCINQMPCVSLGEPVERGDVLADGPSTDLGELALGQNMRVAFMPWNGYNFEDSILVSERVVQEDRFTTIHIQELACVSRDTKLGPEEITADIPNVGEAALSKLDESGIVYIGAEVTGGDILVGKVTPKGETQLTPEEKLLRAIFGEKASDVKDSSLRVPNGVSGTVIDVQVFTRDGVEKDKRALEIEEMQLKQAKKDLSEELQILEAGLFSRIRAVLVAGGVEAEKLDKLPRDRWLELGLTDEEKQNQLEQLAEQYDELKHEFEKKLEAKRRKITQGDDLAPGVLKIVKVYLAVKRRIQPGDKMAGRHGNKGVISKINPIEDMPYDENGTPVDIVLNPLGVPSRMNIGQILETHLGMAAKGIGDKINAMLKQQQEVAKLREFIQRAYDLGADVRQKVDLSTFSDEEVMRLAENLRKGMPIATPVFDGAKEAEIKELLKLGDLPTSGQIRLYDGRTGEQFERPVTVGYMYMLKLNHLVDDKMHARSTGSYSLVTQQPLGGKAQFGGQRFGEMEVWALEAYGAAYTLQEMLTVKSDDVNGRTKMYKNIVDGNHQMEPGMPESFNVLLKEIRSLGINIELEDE
In short: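 E. coli RNA polymerase purified through a high-salt glycerol gradient step, 87 units/ml. Mix: 56 mM Tris-HCl pH 7.8, 1.6 mM MnCl2, 150 mM KCl, 1.6 mM β-mercaptoethanol, 0.6 mM each GTP/ATP/CTP, 0.15 mM [5-3H]-UTP, 0.12 mM P/l calf thymus DNA, drug at 0.12 mM. Started with enzyme at 37°C and sampled over time. TCA-insoluble RNA collected on filters and scintillation counted.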

P388 = test: Antitumor activity against mouse P388 cells allografted in mouse assessed as tumor growth inhibition at 0.25 to 10 mg/kg; assay type: functional, organism-based
In short: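 Screened by the NCI Drug Research and Development Branch against P388 lymphocytic leukemia in mice. Dosing was daily at 0.25-10.0 mg/kg, given by peritoneal injection in water.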

[3] = Dissociation constant, pKa of the compound; assay type: physicochemical
[4] = Solubility of the compound in H2O at pH >7; assay type: physicochemical
[5] = Dissociation constant, pKa of the compound in 20% EtOH/H2O; assay type: physicochemical
Salmonidae [6] = test: Binding affinity to salmon sperm DNA assessed as first order dissociation rate at pH 7.8 by stop-flow technique in presence of 21 mM Na+ ionic strength
In short: (§1)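 Salmon sperm DNA–drug complex preformed without SDS at 6 μM drug and 0.36 mM DNA P/l. Dissociation was started by mixing with 0.2% SDS and followed at 480 nm by stop-flow at 15°C. Buffers were 10 mM MES at pH 6.2 and 1 mM PIPES at pH 7.8, with Na+ set by NaCl. First-order k (sec⁻¹) was taken from rate plots over ≥2.5 half-lives.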

Salmonidae [7] = test: Binding affinity to salmon sperm DNA assessed as first order dissociation rate at pH 7.8 by stop-flow technique in presence of 1 mM Na+ ionic strength; in short: as §1
Salmonidae [8] = test: Binding affinity to salmon sperm DNA assessed as first order dissociation rate at pH 7.8 by stop-flow technique in presence of 201 mM Na+ ionic strength; in short: as §1
Salmonidae [9] = test: Binding affinity to salmon sperm DNA assessed as first order dissociation rate at pH 6.2 by stop-flow technique in presence of 5 mM Na+ ionic strength; in short: as §1
Salmonidae [10] = test: Binding affinity to salmon sperm DNA assessed as first order dissociation rate at pH 6.2 by stop-flow technique in presence of 21 mM Na+ ionic strength; in short: as §1

Rf [1]	inhibition [2]	pKa [3]	solubility [4]	pKa [5]	K (Salmonidae [6])	K (Salmonidae [7])	K (Salmonidae [8])	K (Salmonidae [9])	K (Salmonidae [10])	Compound	TGI (P388)
0.68	Active	7.35	–	–	–	–	–	–	–	COc1cccc2c1C(=O)c1c(O)c3c(c(O)c1C2=O)C[C@@](O)(C(C)=O)C[C@@H]3O[C@H]1C[C@H](NC(=O)CN(C)C)[C@H](O)[C@H](C)O1	Active
–	Active	7.39	–	–	–	–	–	–	–	COc1cccc2c1C(=O)c1c(O)c3c(c(O)c1C2=O)C[C@@](O)(C(C)=O)C[C@@H]3O[C@H]1C[C@H](NC(=O)CNC(=O)CN(C)C)[C@H](O)[C@H](C)O1	Active
–	–	–	Insoluble	7.2	–	–	–	–	–	CCCN(CCC)CC(=O)N[C@H]1C[C@H](O[C@H]2C[C@](O)(C(C)=O)Cc3c(O)c4c(c(O)c32)C(=O)c2c(OC)cccc2C4=O)O[C@@H](C)[C@H]1O	inactive
0.17	Active	8.99	–	–	1.57 s⁻¹	1.37 s⁻¹	2.88 s⁻¹	0.98 s⁻¹	0.98 s⁻¹	COc1cccc2c1C(=O)c1c(O)c3c(c(O)c1C2=O)C[C@@](O)(C(C)=O)C[C@@H]3O[C@H]1C[C@H](N)[C@H](O)[C@H](C)O1.Cl [DAUNORUBICIN HYDROCHLORIDE]	Active
